# ChEMBL document CHEMBL3045225, “Vapor-phase toxicity of Derris scandens Benth.-derived constituents against four stored-product pests” (2011)
# The source made the active and inactive calls. The rule behind the calls is not given here.
# Experiments:
# Callosobruchus chinensis [1] = experiment: Insecticidal activity against 3 to 8 days old Callosobruchus chinensis assessed as mortality at 1 ug/mL measured after 24 hr by fumigation assay; format: functional
# Summary of the method: (§1)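 Adults from Directorate of Maize Research lab cultures, 20 per sealed 100 mL PVC container. Acetone solutions (0.1-1.0 μg/mL) applied to filter paper, air-dried 5 min, fixed inside lid; acetone-only controls. Held at 28 ± 2 °C, 65 ± 5% RH. Death confirmed by paintbrush probing; counted every 24 h to 72 h. Five replicates per treatment; three runs on different dates.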
# Tribolium castaneum [2] = experiment: Insecticidal activity against 3 to 8 days old Tribolium castaneum (red flour beetle) assessed as mortality at 0.2 ug/mL measured within 24 hr by fumigation assay; format: functional, organism-based; summary of the method: as §1
# Tribolium castaneum [3] = experiment: Insecticidal activity against 3 to 8 days old Tribolium castaneum (red flour beetle) assessed as mortality measured after 24 hr by fumigation assay; format: functional; summary of the method: as §1
# Tribolium castaneum [4] = experiment: Insecticidal activity against 3 to 8 days old Tribolium castaneum (red flour beetle) assessed as mortality at 1 ug/mL measured after 72 hr by fumigation assay; format: functional; summary of the method: as §1
# Tribolium castaneum [5] = experiment: Insecticidal activity against 3 to 8 days old Tribolium castaneum (red flour beetle) assessed as mortality at 1 ug/mL measured after 24 hr by fumigation assay; format: functional; summary of the method: as §1
# Rhyzopertha dominica [6] = experiment: Insecticidal activity against 3 to 8 days old Rhyzopertha dominica assessed as mortality measured after 24 hr by fumigation assay; format: functional; summary of the method: as §1
# Rhyzopertha dominica [7] = experiment: Insecticidal activity against 3 to 8 days old Rhyzopertha dominica assessed as mortality at 1 ug/mL measured after 72 hr by fumigation assay; format: functional; summary of the method: as §1
# Rhyzopertha dominica [8] = experiment: Insecticidal activity against 3 to 8 days old Rhyzopertha dominica assessed as mortality at 1 ug/mL measured after 24 hr by fumigation assay; format: functional; summary of the method: as §1
# Sitophilus oryzae [9] = experiment: Insecticidal activity against 3 to 8 days old Sitophilus oryzae (rice weevil) assessed as mortality measured after 72 hr by fumigation assay; format: functional; summary of the method: as §1
# Sitophilus oryzae [10] = experiment: Insecticidal activity against 3 to 8 days old Sitophilus oryzae (rice weevil) assessed as mortality at 1 ug/mL measured after 72 hr by fumigation assay; format: functional; summary of the method: as §1
# Sitophilus oryzae [11] = experiment: Insecticidal activity against 3 to 8 days old Sitophilus oryzae (rice weevil) assessed as mortality at 1 ug/mL measured after 24 hr by fumigation assay; format: functional; summary of the method: as §1
# Callosobruchus chinensis [12] = experiment: Insecticidal activity against 3 to 8 days old Callosobruchus chinensis assessed as mortality measured after 72 hr by fumigation assay; format: functional; summary of the method: as §1
# Callosobruchus chinensis [13] = experiment: Insecticidal activity against 3 to 8 days old Callosobruchus chinensis assessed as mortality at 1 ug/mL measured after 72 hr by fumigation assay; format: functional; summary of the method: as §1
# Callosobruchus chinensis [14] = experiment: Insecticidal activity against 3 to 8 days old Callosobruchus chinensis assessed as mortality at 1 ug/mL measured after 48 hr by fumigation assay; format: functional; summary of the method: as §1
# Tribolium castaneum [15] = experiment: Insecticidal activity against 3 to 8 days old Tribolium castaneum (red flour beetle) assessed as mortality at 1 ug/mL measured after 48/ hr by fumigation assay; format: functional; summary of the method: as §1
# Rhyzopertha dominica [16] = experiment: Insecticidal activity against 3 to 8 days old Rhyzopertha dominica assessed as mortality at 1 ug/mL measured after 48 hr by fumigation assay; format: functional; summary of the method: as §1
# Sitophilus oryzae [17] = experiment: Insecticidal activity against 3 to 8 days old Sitophilus oryzae (rice weevil) assessed as mortality at 1 ug/mL measured after 48 hr by fumigation assay; format: functional; summary of the method: as §1
Compound,mortality at 1 µg/mL (Callosobruchus chinensis [1]),Activity (Tribolium castaneum [2]),LC50 (Tribolium castaneum [3]),mortality at 1 µg/mL (Tribolium castaneum [4]),mortality at 1 µg/mL (Tribolium castaneum [5]),LC50 (Rhyzopertha dominica [6]),mortality at 1 µg/mL (Rhyzopertha dominica [7]),mortality at 1 µg/mL (Rhyzopertha dominica [8]),LC50 (Sitophilus oryzae [9]),mortality at 1 µg/mL (Sitophilus oryzae [10]),mortality at 1 µg/mL (Sitophilus oryzae [11]),LC50 (Callosobruchus chinensis [12]),mortality at 1 µg/mL (Callosobruchus chinensis [13]),mortality at 1 µg/mL (Callosobruchus chinensis [14]),mortality at 1 µg/mL (Tribolium castaneum [15]),mortality at 1 µg/mL (Rhyzopertha dominica [16]),mortality at 1 µg/mL (Sitophilus oryzae [17])
O=c1c(-c2ccc(O)cc2)coc2cc(O)cc(O)c12 [GENISTEIN],100%,Active,0.18 µg/mL,100%,100%,0.28 µg/mL,100%,100%,0.31 µg/mL,100%,100%,0.17 µg/mL,100%,,,,
CC(C)=CCc1c2c(c(O)c3c(=O)cc(-c4ccc(O)cc4)oc13)C=CC(C)(C)O2 [LAXIFOLIN],88.8%,,0.34 µg/mL,100%,92.3%,0.34 µg/mL,92%,89.3%,0.2 µg/mL,100%,100%,0.39 µg/mL,96.4%,93.2%,94.6%,90.8%,
CC(C)=CCc1cc(-c2coc3cc(O)c(CC=C(C)C)c(O)c3c2=O)ccc1O [LUPALBIGENIN],100%,,0.38 µg/mL,91%,85.4%,0.29 µg/mL,100%,93.4%,0.26 µg/mL,100%,100%,0.23 µg/mL,100%,,88.4%,94.6%,
CC(C)=CCc1c2c(c3occ(-c4ccc(O)cc4)c(=O)c3c1O)C=CC(C)(C)O2 [OSAJIN],100%,Active,0.26 µg/mL,100%,100%,0.32 µg/mL,100%,100%,0.28 µg/mL,100%,100%,0.29 µg/mL,100%,,,,
COc1ccc(-c2c(O)c3c(OC)c(CC=C(C)C)c4c(c3oc2=O)C=CC(C)(C)O4)cc1 [SCANDENIN A],79%,,0.82 µg/mL,63.8%,58.2%,0.82 µg/mL,67.8%,60.6%,0.76 µg/mL,75.6%,69.4%,0.43 µg/mL,83%,81.4%,60.8%,64.2%,72%
COc1c(CC=C(C)C)c2c(c3oc(=O)c(-c4ccc(O)cc4)c(O)c13)C=CC(C)(C)O2 [SCANDENIN],49.5%,,> 1 µg/mL,32.2%,24.7%,0.74 µg/mL,78.2%,72.3%,0.45 µg/mL,85.4%,82%,0.9 µg/mL,58.2%,56%,29.6%,75.8%,83.6%
COc1c(CC=C(C)C)c2c(c3occ(-c4ccc(O)cc4)c(=O)c13)C=CC(C)(C)O2 [SCANDINONE],100%,Active,0.2 µg/mL,100%,100%,0.33 µg/mL,100%,100%,0.24 µg/mL,100%,100%,0.31 µg/mL,100%,,,,
C[C@@H]1O[C@@H](OC[C@H]2O[C@@H](Oc3cc(O)c4c(=O)c(-c5ccc(O)cc5)coc4c3)[C@H](O)[C@@H](O)[C@@H]2O)[C@H](O)[C@H](O)[C@H]1O [SPHAEROBIOSIDE],100%,Active,0.2 µg/mL,100%,100%,0.27 µg/mL,100%,100%,0.18 µg/mL,100%,100%,0.21 µg/mL,100%,,,,
CC(C)=CCc1c2c(c(O)c3c(=O)c(-c4ccc(O)cc4)coc13)C=CC(C)(C)O2 [WARANGALONE],27.9%,,> 1 µg/mL,37.2%,30.7%,> 1 µg/mL,21.8%,15.8%,0.84 µg/mL,63.4%,50.1%,> 1 µg/mL,31.4%,29.1%,32.8%,18.6%,60%
